Results as given in paper PMC7616001 (Journal of medicinal chemistry, 2022).

Legend:
[1] = system: RIP1 and RIP3 in HeLa cells; assay: Western blot of necroptosis marker proteins; assay type: cell-based, human; details: 24 h
In short: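 Western blot for RIP1/RIP3: about 2 × 10^6 HeLa cells at 80–90% confluency were given test compound (10, 20, 40 μM) for 24 h, with shikonin as a reference necroptosis inducer. Cells were lysed in RIPA with protease inhibitors and run on 10/12% SDS-PAGE, then transferred to PVDF. Membranes were blocked in 2% milk, probed with primary antibody (1:1000, overnight, 4 °C), then with HRP secondary antibody (0.75:1000).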

[2] = system: ER of HeLa cells; assay: ER imaging of ER-RFP-labeled HeLa cells; assay type: cell-based, human
In short: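 HeLa cells transduced with a CellLight ER-RFP BacMam 2.0 construct, replated on glass-bottom dishes overnight, then treated with test compound (20 or 40 μM) for 8 h or 24 h. A platinum–ferrocene complex (40 μM) served as positive control. After PBS washes, confocal images were taken in phenol red-free medium (ex 543 nm, em 584–655 nm) at constant exposure.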

[3] = system: acidic vesicular organelles in HeLa cells; assay: Acridine orange assay; assay type: cell-based, human; details: HeLa, 10, 20, 40 μM, 24 h
In short: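 HeLa cells in 35 mm dishes exposed to test compound at 10, 20 or 40 μM for 24 h, or rapamycin (1 μM, 24 h) as reference. Medium replaced with FBS-free medium containing 1 μM acridine orange for 25 min in the dark (37 °C, 5% CO2). Cells washed with PBS and overlaid with phenol red-free DMEM (4% FBS) for imaging.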

[4] = Reversible aquation and anation by 1H NMR; assay type: physicochemical; details: DMSO/D2O without NaCl, within 10 min
In short: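 1H NMR in DMSO/D2O. At 10 min, 666 mM NaCl in D2O added to give 100 mM NaCl in DMSO/D2O (85:15 v/v). Spectra recorded at regular intervals up to 60 min.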

[5] = system: genomic DNA of HeLa cells; assay: Metalation of genomic DNA, ICP-MS; assay type: cell-based, human; details: 20 μM, 24 h exposure
[6] = system: ROS level in HeLa cells; assay: H2DCF-DA intracellular ROS assay; assay type: cell-based, human; details: 10 μM, 1-8 h
In short: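 HeLa plated at 10 × 10^3 per well, grown overnight, then exposed to 10 μM test compound for 1, 2, 4 or 8 h. Washed with PBS and loaded with 10 μM H2DCF‑DA for 30 min. Washed again, phenol red‑free DMEM added, fluorescence read immediately. Three biological replicates.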

[7] = Stability in RPMI-1640 cell culture medium by UPLC; assay type: physicochemical
In short: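 Test compound incubated in RPMI‑1640 and monitored by UPLC. Run twice, each with three replicates.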

[8] = Octanol-water partition coefficient, shake-flask method; assay type: physicochemical; details: 100 mM NaCl, 37 °C, Ru by ICP-MS
In short: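 Shake‑flask partition. Octanol‑saturated water and water‑saturated octanol prepared beforehand by shaking a 1:1 octanol/water mixture for 24 h, then separating the layers.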

[9] = system: HeLa; assay: 24 h MTT assay, HeLa cells; assay type: cell-based, human; details: read-out: IC50/24h
In short: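 HeLa in DMEM with 10% FBS and 1% penicillin/streptomycin, 3 × 10^3 cells/well, grown overnight. Fresh DMSO stocks (Ru content confirmed by ICP‑MS) serially diluted in medium; final DMSO ≤0.1%. 24 h exposure, then MTT 0.5 mg/mL for 3 h. Formazan dissolved in DMSO, A570 read and normalised to untreated wells. IC50 taken from dose–response curves; ≥3 independent experiments of 3 or 6 replicates.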

[10] = system: A2780cis; assay: MTT assay, 72 h continuous exposure, cisplatin-resistant A2780Cis cells; assay type: cell-based, human
In short: (§1)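 Ovarian lines grown in RPMI with 10% FBS and 1% penicillin/streptomycin; A2780Cis kept on 2 μM cisplatin 3 days each week. HeLa grown in DMEM with the same supplements. 3 × 10^3 cells/well, overnight, then serial dilutions of DMSO stocks (final DMSO ≤0.1%); cisplatin stock in PBS. 72 h continuous exposure, MTT 0.5 mg/mL 3 h, formazan in DMSO, A570 normalised to untreated. IC50 from curves; ≥3 independent experiments.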

[11] = system: LC3-II/LC3-I in HeLa cells; assay: Western blot of autophagy marker proteins; assay type: cell-based, human; details: 24 h
In short: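 ~2 million HeLa per 60 mm dish, grown to 80–90% confluency, then treated 24 h. Lysed in RIPA buffer with protease inhibitors. Membranes blocked with 2% skim milk in 0.1% Tween 20 for 30 min. Primary antibody 1:1000 overnight at 4 °C; HRP secondary antibody; LC3 forms detected.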

[12] = system: mitochondrial Ca^2+ level in HeLa cells; assay: Mitochondrial Ca2+ level, Rhod-2 AM imaging; assay type: cell-based, human; details: 20 μM
[13] = system: mitochondria of HeLa cells; assay: Mitochondrial morphology, confocal imaging of mito-GFP HeLa cells; assay type: cell-based, human; details: 1/2 × IC50/24h (20 μM)
[14] = system: ΔΨm of HeLa cells; assay: JC-1 mitochondrial membrane potential assay, flow cytometry; assay type: cell-based, human; details: 24 h, even at 1/4 × IC50/24h (10 μM)
[15] = system: HeLa cells; assay: Annexin-V/PI dual staining flow cytometry; assay type: cell-based, human; details: 24 h
[16] = system: A2780; assay: MTT assay, 72 h continuous exposure, A2780 cells; assay type: cell-based, human
In short: as §1

[17] = system: HeLa; assay: 72 h crystal violet; assay type: cell-based, human
In short: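 Seeding and dosing as for MTT: 3 × 10^3 cells/well, overnight, final DMSO ≤0.1%, 72 h exposure. Wells washed with PBS and fixed in 4% paraformaldehyde for 15 min. Crystal violet stained, dried, dissolved in 96% ethanol and A570 read. IC50 derived from dose–response curves.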

[18] = system: zebrafish sub-intestinal venous plexus (SIVP) angiogenesis; assay: Zebrafish SIVP angiogenesis model; assay type: in vivo, zebrafish (Danio rerio); details: 20/30/40 μM from 26 hpf, imaged at 72 hpf
In short: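 Test compound stock 5 mM in DMSO, diluted in E3 to final 20, 30 or 40 μM; DMSO vehicle at 10 μL/mL E3. Four 26 hpf Tg(etv2:EGFP) embryos per 1 mL. Raised to 72 hpf at 28 °C for confocal analysis of the sub‑intestinal venous plexus.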

For Cc1ccc(C(C)C)cc1.O=C(C=C([O-])C(F)(F)F)[c-]1cccc1.[Cl-].[Fe+2].[Ru+2].c1cc[cH-]c1 [Compound 1, [(η^6-p-cymene)Ru(1,1,1-trifluoro-4-oxo-4-ferrocenyl-but-2-en-2-olate)Cl]], the “expression level of RIP1 and RIP3” value [1] was “increased the expression level of RIP1 and RIP3”, the “ER dilation and vacuole formation” value [2] was “ER dilation and/or vacuole formation were not observed” and the acidic vesicular organelles [3] was “did not cause formation and promotion of acidic vesicular organelles”. For the same compound, the fraction aquated [4] was ~ 95%, the “metalation of genomic DNA” value [5] was “comparable with that of the classical DNA-targeted Pt drug cisplatin” and the “intracellular ROS level (H2DCF-DA)” value [6] was “significant increase in ROS”. The “intact compound remaining in RPMI-1640 with 10% FBS” value ([7]; after 24 h) was ~45%, the “intact compound remaining in RPMI-1640 with 10% FBS” value ([7]; after 72 h) was ~7% and the “decomposition in RPMI-1640 with 10% FBS” value ([7]; up to 8 h, 37 °C, UPLC) was < 20%. The “log P” value [8] was 1.1 ± 0.1, the IC50 [9] was 38 ± 3 µM and the “RF (A2780)” value ([10]; RF = IC50 in A2780Cis/IC50 in A2780) was 1.2. For the same compound, the IC50 ([10]; read-out: IC50 A2780cis, 72 h continuous exposure, MTT assay) was 3.1 ± 0.1 µM, the “ratio of LC3-II/LC3-I” value [11] was “no increase in the ratio of LC3-II/LC3-I” and the “increase in mitochondrial Ca^2+ level compared to untreated control” value [12] was ~ 5 fold. For the same compound, the mitochondrial morphology [13] was “rounded and punctate”, the “effect on ΔΨm (JC-1 red/green)” value [14] was “dramatic decrease in ΔΨm” and the “AV^−/PI^+ cells (necrosis)” value ([15]; 10 μM) was 9%. For the same compound, the “AV^−/PI^+ cells (necrosis)” value ([15]; 20 μM) was 15.4%, the “fold more potent compared to Ru1, Ru3 and Ru4” value ([16]; A2780 cells) was 3−18 fold and the IC50 ([16]; read-out: IC50 A2780, 72 h continuous exposure, MTT assay) was 2.5 ± 0.3 µM. For the same compound, the “IC50 from CV assay compared to IC50 from MTT assay” value ([17]; HeLa and A2780, 72 h) was ~ 3 fold, the IC50 ([17]; read-out: IC50 (CV assay) HeLa, 72 h CV assay) was 4.4 ± 1.7 µM and the “effect on SIVP angiogenesis (SIVP area, number of compartments)” value [18] was “dose-dependent antiangiogenic effects”.
